Bioassay records deposited in PubChem by Johns Hopkins Ion Channel Center.
KCNQ1 inh – inhibitors of human KCNQ1 potassium channel; P51787; 1.3% of 310,000 active; B-score at 10 µM; AID 2642; CHO-K1 KCNQ1, FluxOR thallium flux fluorescence; stronger effect = higher value;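 active means compounds whose thallium flux B-score, printed positive for inhibition, exceeds three library SD while starting fluorescence stays within three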;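 further: channel opened by potassium depolarization with thallium stimulus after 20 min compound exposure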
Target sequence (P51787 whole entry, looked up): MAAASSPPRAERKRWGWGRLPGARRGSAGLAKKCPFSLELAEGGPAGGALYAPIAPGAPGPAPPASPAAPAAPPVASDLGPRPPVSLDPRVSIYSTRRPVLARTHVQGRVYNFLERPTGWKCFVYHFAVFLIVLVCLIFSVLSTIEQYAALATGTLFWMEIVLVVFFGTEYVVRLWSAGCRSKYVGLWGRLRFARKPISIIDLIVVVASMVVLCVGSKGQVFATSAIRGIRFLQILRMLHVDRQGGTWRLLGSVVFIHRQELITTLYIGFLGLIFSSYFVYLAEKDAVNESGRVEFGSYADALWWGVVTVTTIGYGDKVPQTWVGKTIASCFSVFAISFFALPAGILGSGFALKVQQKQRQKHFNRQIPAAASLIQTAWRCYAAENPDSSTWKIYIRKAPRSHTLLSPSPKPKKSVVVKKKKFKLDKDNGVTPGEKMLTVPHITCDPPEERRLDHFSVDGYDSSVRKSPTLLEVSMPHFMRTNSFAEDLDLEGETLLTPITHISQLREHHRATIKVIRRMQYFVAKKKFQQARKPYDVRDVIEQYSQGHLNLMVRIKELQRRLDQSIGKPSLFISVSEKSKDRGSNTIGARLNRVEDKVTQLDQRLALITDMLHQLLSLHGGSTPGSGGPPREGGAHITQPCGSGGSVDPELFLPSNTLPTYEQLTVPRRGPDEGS
hERG protect – compounds protecting human hERG from proarrhythmic drug block; Q12809; CHO-hERG, FluxOR thallium flux, dofetilide IC70 present; activation (rescue from dofetilide block), less the hit threshold, % at 10 µM; 0.51% of 310,000 active; AID 1511;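 active means activation above the mean of controls blocked by dofetilide plus 5 SD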;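 further: thallium influx through hERG after potassium depolarization seen as dye fluorescence rise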
KCNK3 inh – human KCNK3 channel inhibition, primary screen; O14649; B-score at 10 µM; CHO-KCNK3 thallium flux, FluxOR fluorescence; stronger effect = lower value; 0.84% of 340,000 active; AID 602410;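 active means B-score under library mean minus 4 SD, starting fluorescence ratio at most library mean plus 5 SD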;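 further: more negative B-score means stronger inhibition of thallium flux through KCNK3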
KCNK9 block – human KCNK9 channel inhibition; B-score at 10 µM; 1.2% of 310,000 active; HEK293 KCNK9, FluxOR thallium flux fluorescence; stronger effect = lower value; Q9NPC2;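 active means ratio B-score over 3 SD below the library mean, with starting fluorescence within 5 SD of its mean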;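 further: negative B-score means less thallium flux so channel inhibition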
KCNQ1 act – potentiates or activates the human KCNQ1 potassium channel | P51787 | CHO-K1 KCNQ1, thallium flux FluxOR fluorescence; stronger effect = higher value | B-score at 10 µM | 0.35% of 310,000 active | AID 2648;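 active means fluorescence ratio B-score, a plate-corrected score, at least three library SD, with initial intensity B-score within 5 SD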
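assay system = CHO-K1 cells stably expressing KCNQ1 | medium = assay buffer, equal DMSO in all wells | timing = 37 °C overnight plating, 90-min dark dye load, 20-min compound pretreatment | measured by = kinetic FluxOR thallium fluorescence, 10-s 1-Hz baseline, 110-s post-stimulus read | measure = fluorescence change relative to baseline, converted to B score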
An asterisk follows results filed as active; i = inactive; · = not tested or not shown. Compounds with a hit are over-represented: about 3.1% of the library has one in this group of screens.

SMILES | KCNQ1 inh | hERG protect | KCNK3 inh | KCNK9 block | KCNQ1 act
O=C(Nc1ccc(C(O)(C(F)(F)F)C(F)(F)F)cc1)c1ccc(Cl)c([N+](=O)[O-])c1 | 6* | -49.9 | i | i | i
CCc1nc(N(CC)CC)c2oc3ccccc3c2n1 | i | -9.7 | i | i | i
CC(CCc1ccccc1)NC(=O)COc1cc(F)ccc1[N+](=O)[O-] (configuration not stated) | i | -11.0 | i | i | 24*
Cc1ccc(-c2noc(C3CCCN(C(=O)c4cccc(F)c4)C3)n2)cc1 (configuration not stated) | i | -9.2 | i | i | i
O=S(=O)(c1ccc2nc(N3CCN(c4ccc(F)cc4)CC3)ccc2c1)N1CCCCC1 | i | -3.5 | i | i | i
CCOC(=O)c1c(NC(=O)c2nn(CC)cc2Br)c(C#N)cn1-c1ccccc1 | i | -5.0 | -10.8* | i | i
C(=Cc1c[nH]c2ccccc12)c1ccc2ccccc2n1 | · | · | i | · | ·
CC1=C(C)CC(C(=O)Nc2nccs2)C(C(=O)O)C1 (configuration not stated) | i | -1.5 | i | i | i
CS(=O)(=O)N(CC(=O)NCCSc1ccccn1)c1cccc2ccccc12 | i | -0.4 | i | i | i
COc1cccc(C(=O)CC(=O)C(=O)Nc2ccc(C)cc2Cl)c1 | i | 30.6* | i | i | i
COc1cccc(CN(C)CC(=O)NC(=O)NCc2ccco2)c1 | i | -6.2 | i | i | i
COC(=O)c1cc(NC(=O)c2cccc(C(F)(F)F)c2)c(=O)oc1C/C=N/OCc1cccc(Cl)c1Cl | i | -12.4 | -11.1* | i | i
C=CCN(c1ccccc1OC)S(=O)(=O)c1cccc(C(=O)OCC(=O)c2c(N)n(C)c(=O)n(C)c2=O)c1 | · | · | i | · | ·
COc1ccc(Cl)cc1N(C)C(=O)CCNC(=O)Cn1cnc2ccccc2c1=O | i | 5.0* | i | i | i
COC(=O)CCN(C(=O)c1ccc([N+](=O)[O-])cc1)c1ccccn1 | 11* | -9.5 | i | i | i
C=CCn1c(O)c(N=NC(=S)Nc2cccc(C)c2)c2ccccc21 | i | 19.5* | i | i | 40*
CC(C)c1ccc2c(c1)CC[C@H]1[C@](C)(CN)CCC[C@]21C | · | · | i | · | ·
NC(=O)C1CCCN1Cc1ccc2c(c1)OCO2 (configuration not stated) | · | · | i | · | ·
Cc1ccc(NC(=O)c2ccc3c(c2)OCO3)cc1Cl | i | 12.8* | i | i | i
CSCCNC(C)=O | i | 5.5* | · | i | i
OC(CNCc1ccc(F)cc1)(c1ccc(F)cc1)c1ccc(F)cc1 | i | -8.8 | i | -6.63* | i
COc1ccc(/C=N/N(Cc2ccccc2)c2ccccc2)cc1O | 6* | -19.3 | i | i | i
N#CC1=C(N)Oc2cc(N)ccc2C1c1cccc(F)c1 (configuration not stated) | i | -0.3 | i | i | i
Cn1cc(/C=C2\SC(=S)N(NC(=O)c3ccccc3)C2=O)c2ccccc21 | i | 9.5* | i | i | i
CCOc1ccc(C(=O)Nc2cccc(C(=O)O)c2)cc1Cl | i | -7.2 | i | i | i
SMILES | KCNQ1 inh | hERG protect | KCNK3 inh | KCNK9 block | KCNQ1 act
CCCNC(=O)c1nnsc1S(=O)(=O)c1ccc(Cl)cc1 | · | · | -9.13* | · | ·
CC(=O)c1cc(C#N)c(N2CCN(c3ccccc3)CC2)nc1C | i | -4.1 | i | i | i
Cn1nc(C(=O)OCC(=O)Nc2ccc3ccccc3c2)c2ccccc2c1=O | i | -16.4 | i | i | i
CC(=O)Nc1ccc2c(c1)Cc1c(F)cccc1-2 | · | · | i | · | ·
CCCSC1=C(C#N)C2(CCCCC2)C(C#N)=C(N)N1 | 8* | -30.1 | i | i | i
CCN(CC)c1nc(N)c2c(N)nc3c(c2c1C#N)CC(c1ccccc1)O3 (configuration not stated) | i | -10.2 | i | i | i
Cc1cccc(N(CC(=O)NC2CCCC2)C(=O)c2csnn2)c1C | i | -3.0 | i | i | 8*
CCOC(=O)C1CCCN(C(=O)C2CCN(S(=O)(=O)c3ccc4ccccc4c3)CC2)C1 (configuration not stated) | i | -15.6 | i | i | 10*
